Assay results reported in the RNAGym collection of RNA variant scans (doi:10.1002/anie.201605470).

B1: Osa-1-4 twister ribozyme (parent)
chain: CCGCCUAACACUGCCAAUGCCGGUCCCAAGCCCGGAUAAAAGUGGAGGGGGCGG

Variants of: B1
Assay: self-cleavage, relative activity (ratio to wild type); higher = more cleavage; co-transcriptional
Procedure, shortened: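 For each read, cleavage status was taken from whether upstream sequence was present. The reads came from an Oryza sativa twister ribozyme of 54 nucleotides, whose DNA template was synthesised with 97 % wild-type base and 1 % of each other base at the 48 positions downstream of the cleavage site. The template was transcribed in vitro at 37 °C for 2 h with co-transcriptional self-cleavage, and the RNA was reverse-transcribed using a template-switching oligonucleotide, PCR-amplified and deep-sequenced. Relative activity is the fraction cleaved normalised to wild type.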

Variant	self-cleavage
CCGCCUAACACUGCCAAUGCCGGUCUCAAGCCCGGAUAAAAGGGGAGGGGGCGG [C26U U43G]	0.15
CCGCCUAACACUGCCAAUGCCGGUCUCAAGCCCGGAUAAAAGCGGAGGGGGCGG [C26U U43C]	0.14
CCGCCUAACACUGCCAAUGCCGGUCUCAAGCCCGGAUAAAAGAGGAGGGGGCGG [C26U U43A]	0.32
CCGCCUAACACUGCCAAUGCCGGUCCAAAGCCCGGAUAAAAGUGGAGCGGGCGG [C27A G48C]	0.05
CCGCCUAACACUGCCAAUGCCGGUCCAAAGCCCGGAUAAAAGUGGAGAGGGCGG [C27A G48A]	0.04
CCGCCUAACACUGCCAAUGCCGGUCCAAAGCCCGGAUAAAAGUGGAGUGGGCGG [C27A G48U]	0.04
CCGCCUAACACUGCCAAUGCCGGUCCAAAGCCGGGAUAAAAGUGGAGGGGGCGG [C27A C33G]	0.04
CCGCCUAACACUGCCAAUGCCGGUCCAAAGCCUGGAUAAAAGUGGAGGGGGCGG [C27A C33U]	0.1
CCGCCUAACACUGCCAAUGCCGGUCCAAAGCCAGGAUAAAAGUGGAGGGGGCGG [C27A C33A]	0.09
CCGCCUAACACUGCCAAUGCCGGUCCAAAUCCCGGAUAAAAGUGGAGGGGGCGG [C27A G30U]	0.03
CCGCCUAACACUGCCAAUGCCGGUCCAAAACCCGGAUAAAAGUGGAGGGGGCGG [C27A G30A]	0.02
CCGCCUAACACUGCCAAUGCCGGUCCAAACCCCGGAUAAAAGUGGAGGGGGCGG [C27A G30C]	0.03
CCGCCUAAAACUGCCAAUGCCGGUCCAAAGCCCGGAUAAAAGUGGAGGGGGCGG [C27A C9A]	0.09
CCGCCUAAGACUGCCAAUGCCGGUCCAAAGCCCGGAUAAAAGUGGAGGGGGCGG [C27A C9G]	0.1
CCGCCUAAUACUGCCAAUGCCGGUCCAAAGCCCGGAUAAAAGUGGAGGGGGCGG [C27A C9U]	0.07
CCGCCUAACACUACCAAUGCCGGUCCAAAGCCCGGAUAAAAGUGGAGGGGGCGG [C27A G13A]	0.03
CCGCCUAACACUUCCAAUGCCGGUCCAAAGCCCGGAUAAAAGUGGAGGGGGCGG [C27A G13U]	0.02
CCGCCUAACACUCCCAAUGCCGGUCCAAAGCCCGGAUAAAAGUGGAGGGGGCGG [C27A G13C]	0.01
CCGCCUAACACUGCCAAUGCCGAUCCAAAGCCCGGAUAAAAGUGGAGGGGGCGG [C27A G23A]	0.06
CCGCCUAACACUGCCAAUGCCGCUCCAAAGCCCGGAUAAAAGUGGAGGGGGCGG [C27A G23C]	0.03
CCGCCUAACACUGCCAAUGCCGUUCCAAAGCCCGGAUAAAAGUGGAGGGGGCGG [C27A G23U]	0.04
CCGCCUAACACUGCCAAUGCCGGUCCAAAGCCCGGAUAAAAGUGGAGGGGGCGG [C27A]	0.37
CCGCCUAACACUGCCAAUGCCGGUCCAAAGCCCGGAUAAAAGUGGAAGGGGCGG [C27A G47A]	0.24
CCGCCUAACACUGCCAAUGCCGGUCCAAAGCCCGGAUAAAAGUGGAUGGGGCGG [C27A G47U]	0.83

Variant	self-cleavage
CCGCCUAACACUGCCAAUGCCGGUCCAAAGCCCGGAUAAAAGUGGACGGGGCGG [C27A G47C]	0.36
CCGCCUAACACUGCCAAUGCCGGUCUCAAGCCCGGAUAAAAGUGGAGAGGGCGG [C26U G48A]	0.82
CCGCCUAACACUGCCAAUGCCGGUCUCAAGCCCGGAUAAAAGUGGAGUGGGCGG [C26U G48U]	0.08
CCGCCUAACACUGCCAAUGCCGGUCUCAAGCCCGGAUAAAAGUGGAGCGGGCGG [C26U G48C]	0.1
CCGCCUAACACUGCCAAUCCCGGUCCAAAGCCCGGAUAAAAGUGGAGGGGGCGG [C27A G19C]	0.03
CCGCCUAACACUGCCAAUACCGGUCCAAAGCCCGGAUAAAAGUGGAGGGGGCGG [C27A G19A]	0.09
CCGCCUAACACUGCCAAUUCCGGUCCAAAGCCCGGAUAAAAGUGGAGGGGGCGG [C27A G19U]	0.04
CCGCCUAACACUGCCAAUGCCUGUCCAAAGCCCGGAUAAAAGUGGAGGGGGCGG [C27A G22U]	0.06
CCGCCUAACACUGCCAAUGCCCGUCCAAAGCCCGGAUAAAAGUGGAGGGGGCGG [C27A G22C]	0.03
CCGCCUAACACUGCCAAUGCCAGUCCAAAGCCCGGAUAAAAGUGGAGGGGGCGG [C27A G22A]	0.1
CCGCCUAACACUGCCAAUGCCGGUCCAAAGCGCGGAUAAAAGUGGAGGGGGCGG [C27A C32G]	0.06
CCGCCUAACACUGCCAAUGCCGGUCCAAAGCUCGGAUAAAAGUGGAGGGGGCGG [C27A C32U]	0.06
CCGCCUAACACUGCCAAUGCCGGUCCAAAGCACGGAUAAAAGUGGAGGGGGCGG [C27A C32A]	0.09
CCGCCUAACACUGCCAAUGCCGGUCCAAAGCCCGGAUAAAAGUCGAGGGGGCGG [C27A G44C]	0.14
CCGCCUAACACUGCCAAUGCCGGUCCAAAGCCCGGAUAAAAGUUGAGGGGGCGG [C27A G44U]	0.14
CCGCCUAACACUGCCAAUGCCGGUCCAAAGCCCGGAUAAAAGUAGAGGGGGCGG [C27A G44A]	0.1
CCGCCUAACACUGCCAAUGCCGGUCUCAAGCCCGGAUAAAAGUGGAUGGGGCGG [C26U G47U]	0.06
CCGCCUAACACUGCCAAUGCCGGUCUCAAGCCCGGAUAAAAGUGGACGGGGCGG [C26U G47C]	0.07
CCGCCUAACACUGCCAAUGCCGGUCUCAAGCCCGGAUAAAAGUGGAAGGGGCGG [C26U G47A]	0.08
CCGCCUAACACUGCCAAUGCCGGUCCAAAGCCCCGAUAAAAGUGGAGGGGGCGG [C27A G34C]	0.09
CCGCCUAACACUGCCAAUGCCGGUCCAAAGCCCUGAUAAAAGUGGAGGGGGCGG [C27A G34U]	0.17
CCGCCUAACACUGCCAAUGCCGGUCCAAAGCCCAGAUAAAAGUGGAGGGGGCGG [C27A G34A]	0.18
CCGCCUAACACUGCCAAUGCCGGUCUCAAGCCCGGAUAAAAGUGUAGGGGGCGG [C26U G45U]	0.04
CCGCCUAACACUGCCAAUGCCGGUCUCAAGCCCGGAUAAAAGUGCAGGGGGCGG [C26U G45C]	0.04
